Activity calls are given as the source filed them.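 How the source made its calls, unless noted: active means viability at or below 30% in both replicate assays; inconclusive means viability at or below 30% in just one of the two assays; inactive means the rest.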 Square brackets hold non-standard residues; d marks the D form. Peptide text beside a SMILES is read from it. ξ: configuration not given here. ξV = CC(C)C(N)C(=O)O
What was measured:
[1] = reducers of endogenous Her2 protein level, primary screen, SKBR3 breast tumor cells, AlphaScreen, ATP viability (AID 461;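 active means Her2 level under about 52% in both replicate screens, with viability over 70% of control, limit read from the data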;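 on Her2 level: lower value means less Her2 protein in the cells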;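 on viability: percent of carrier control wells set as 100% viability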); settings: 18-24 h, measured here: SKBR3 viability, ATP luminescence, at 10 µM
[2] = target: Receptor tyrosine-protein kinase erbB-2 (Homo sapiens) (UniProt P04626); assay: as above; settings: 18-24 h, at 10 µM, stronger effect = lower value
[3] = SK-BR-3 cell growth inhibitors, pilot screen, 24 h, human (AID 572;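 active means viability at or below 10% of carrier control in both of two separate runs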;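 further: compound exposure lasted between 18 and 24 h rather than exactly 24 h; 100% = carrier-treated control wells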); settings: SK-BR-3 viability, CellTiter-Glo luminescence, at 10 µM, stronger effect = lower value
[4] = HUVEC growth inhibition – cell-based, human, primary screen (AID 575); settings: HUVEC proliferation, CellTiter-Glo luminescence, 72 h; at 10 µM; stronger effect = lower value;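 further: 100% = median of untreated cell wells with 0.1% DMSO on each plate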
Procedure, shortened: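 Test system: primary human umbilical vein endothelial cells. Quantity: 1250 cells/well. Compound: single 10 µM dose, 0.1% DMSO, from 5x medium stock. Timing: 72 h treatment at 37 °C. Detection: ATP-based CellTiter-Glo luminescent read. Benchmarks: vehicle and MePR control wells. Format: 384-well plates coated with collagen.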

[5] = growth inhibitors of H69AR lung tumor, primary screen, human, duplicate replicates (AID 580;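 active means viability at or under a set limit in both replicates, limit being median viability minus 3 SD, cut at about 48% in these data, passing the limit was not always enough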;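 further: 100% = mean luminescence of untreated wells and 0% = no signal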); settings: H69AR lung tumor cells viability, ATP luminescence, 72 h; at 10 µM; stronger effect = lower value
[6] = reversal of MRP1-mediated doxorubicin resistance, pilot screen, H69AR cells, doxorubicin co-treatment (AID 601;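 active means viability loss from added drug above about 55%, and viability with drug at most 40%, in both replicates, limit read from the data, passing the limit was not always enough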); settings: CellTiter-Glo, 72 h, at 10 µM; for differential viability (reversal): stronger effect = higher value
[7] = 384-well plate pilot, post-Golgi transport modulator project, inhibition of yeast transport mutant growth (AID 636; in the data active means inhibition above about 31%); settings: absorbance 615 nm, about 18 h, stronger effect = higher value
[8] = growth suppression of yeast trafficking mutant, preliminary HTS, modulators of trafficking downstream of Golgi apparatus project, 1536-format plate, OD 615 nm (AID 637; in the data active means inhibition above about 30%); settings: yeast transport mutant growth, absorbance 615 nm, 18 h; stronger effect = higher value
[9] = H69AR cells + 2 uM doxorubicin, measured here: viability with 2 uM doxorubicin, stronger effect = lower value
[10] = H69AR cells, compound alone cytotoxicity

Sequence of Receptor tyrosine-protein kinase erbB-2 (Homo sapiens) (P04626 whole entry, looked up): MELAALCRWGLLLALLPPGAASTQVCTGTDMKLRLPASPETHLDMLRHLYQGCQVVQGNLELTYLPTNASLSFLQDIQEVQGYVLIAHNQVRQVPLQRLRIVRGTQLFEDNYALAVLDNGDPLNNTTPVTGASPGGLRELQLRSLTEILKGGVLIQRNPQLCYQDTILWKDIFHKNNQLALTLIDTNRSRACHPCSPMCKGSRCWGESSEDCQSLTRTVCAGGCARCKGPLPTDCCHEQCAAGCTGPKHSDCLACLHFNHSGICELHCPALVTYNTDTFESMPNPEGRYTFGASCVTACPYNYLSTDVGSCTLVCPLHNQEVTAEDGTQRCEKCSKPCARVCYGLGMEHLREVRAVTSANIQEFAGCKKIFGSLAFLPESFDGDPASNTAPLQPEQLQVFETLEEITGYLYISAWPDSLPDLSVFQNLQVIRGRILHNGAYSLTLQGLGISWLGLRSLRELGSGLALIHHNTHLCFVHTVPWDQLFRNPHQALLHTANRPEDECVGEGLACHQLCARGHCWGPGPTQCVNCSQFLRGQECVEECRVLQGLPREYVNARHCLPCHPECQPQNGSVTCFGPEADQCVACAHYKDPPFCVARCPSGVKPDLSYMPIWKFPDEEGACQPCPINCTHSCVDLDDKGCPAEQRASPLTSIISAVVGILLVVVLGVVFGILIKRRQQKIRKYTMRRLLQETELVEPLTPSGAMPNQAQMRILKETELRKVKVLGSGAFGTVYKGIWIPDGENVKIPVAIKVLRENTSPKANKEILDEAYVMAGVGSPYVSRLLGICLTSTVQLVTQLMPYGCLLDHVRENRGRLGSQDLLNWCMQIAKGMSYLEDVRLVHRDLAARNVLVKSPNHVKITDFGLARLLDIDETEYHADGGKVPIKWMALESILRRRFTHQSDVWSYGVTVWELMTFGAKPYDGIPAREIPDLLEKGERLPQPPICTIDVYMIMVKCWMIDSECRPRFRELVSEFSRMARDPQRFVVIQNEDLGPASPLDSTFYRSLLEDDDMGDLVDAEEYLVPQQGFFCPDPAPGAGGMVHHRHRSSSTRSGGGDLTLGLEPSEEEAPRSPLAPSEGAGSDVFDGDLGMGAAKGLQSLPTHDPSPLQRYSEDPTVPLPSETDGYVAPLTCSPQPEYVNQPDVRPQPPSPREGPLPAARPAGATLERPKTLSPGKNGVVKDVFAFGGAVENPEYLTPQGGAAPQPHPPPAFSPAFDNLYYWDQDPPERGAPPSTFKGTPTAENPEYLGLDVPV

Structure (SMILES)	viability [1]	Her2 level [2]	viability [3]	viability [4]	viability [5]	differential viability (reversal) ([6]; H69AR cells + 2 uM doxorubicin)	viability [6, 9]	viability [6, 10]	inhibition [7]	inhibition [8]
CCOC(=O)N1CCN(C(=O)CCc2c(C)nc3c(c(C)nn3-c3ccc(C)c(C)c3)c2C)CC1	92%	88.5% (inactive)	92% (inactive)	82% (inactive)	86.2% (inactive)	6.21% (inactive)	80%	86.2%	-1.71% (inactive)	-7.64% (inactive)
CCCSc1nc2c(c(=O)[nH]c(=O)n2C)n1CCc1ccccc1	89.5%	92% (inactive)	89.5% (inactive)	83.8% (inactive)	86.8% (inactive)	-9.79% (inactive)	96.6%	86.8%	-7.47% (inactive)	7.42% (inactive)
COc1ccc(Cn2c(CCCO)nc3ccccc32)cc1OC	98.5%	97.5% (inactive)	98.5% (inactive)	105% (inactive)	102% (inactive)	14.2% (inactive)	88%	102%	-7.67% (inactive)	-3.17% (inactive)
CCOCCCNC(=O)C1CCC(=O)N1CCc1ccccc1 (stereo not given)	100%	95.5% (inactive)	100% (inactive)	84.7% (inactive)	98.3% (inactive)	-12.8% (inactive)	111%	98.3%	-3.42% (inactive)	-5.32% (inactive)
COc1ccccc1CN1C(=O)CCC1(C)C(=O)NC1CCCCCC1 (stereo not given)	83%	99% (inactive)	83% (inactive)	101% (inactive)	98.1% (inactive)	2.86% (inactive)	95.2%	98.1%	-2.13% (inactive)	2.62% (inactive)
COCCNc1nc(C(C)(C)C)nc2c1nnn2Cc1ccccc1Cl	87%	86.5% (inactive)	87% (inactive)	119% (inactive)	96.1% (inactive)	1.67% (inactive)	94.4%	96.1%	-0.66% (inactive)	-3.33% (inactive)
CC(=O)NC(C(=O)NCC(N)=O)C(C)C (stereo not given) (Ac-[ξV]-Gly-NH2)	90%	104% (inactive)	90% (inactive)	100% (inactive)	93.9% (inactive)	-1.82% (inactive)	95.7%	93.9%	-5.58% (inactive)	-9.05% (inactive)
CC(=O)N(C)C1(c2nnnn2CCOC(=O)Nc2cccc3ccccc23)CCCC1	119%	85.5% (inactive)	119% (inactive)	83.9% (inactive)	87.3% (inactive)	3.21% (inactive)	84.1%	87.3%	-4.13% (inactive)	5.08% (inactive)
CCOC(=O)N1CCN(C(=O)c2ccc3c(SCC(=O)O)c4c(nc3c2)CCCC4)CC1	95.5%	92.5% (inactive)	95.5% (inactive)	93.8% (inactive)	100% (inactive)	6.52% (inactive)	93.9%	100%	0.13% (inactive)	22.3% (inactive)
COCCCn1c2nc3ccccc3nc2c2c(=O)n(-c3ccccc3OC)cnc21	97.5%	100% (inactive)	97.5% (inactive)	97.8% (inactive)	73.7% (inactive)	6.27% (inactive)	67.5%	73.7%	-0.8% (inactive)	4.75% (inactive)
Cc1ccc2cc3cc(C(=O)NCCN4CCOCC4)oc3nc2c1	99%	79.5% (inactive)	99% (inactive)	86% (inactive)	96.6% (inactive)	9.98% (inactive)	86.6%	96.6%	-5.13% (inactive)	8.67% (inactive)
O=C(CSc1nnc(C2CC2)n1Cc1ccccc1)c1ccc(S(=O)(=O)N2CCOCC2)cc1	120%	92% (inactive)	120% (inactive)	95% (inactive)	86.9% (inactive)	12.5% (inactive)	74.4%	86.9%	-1.82% (inactive)	6.72% (inactive)
CN(CCc1ccccn1)C(=O)CCNC(=O)Cn1cnc2ccccc2c1=O	99.5%	97.5% (inactive)	99.5% (inactive)	88.9% (inactive)	96.4% (inactive)	13.9% (inactive)	82.5%	96.4%	-2.86% (inactive)	-1.9% (inactive)
O=C(NC1CCCCC1)N(Cc1ccccc1)Cc1ccco1	94.5%	98% (inactive)	94.5% (inactive)	101% (inactive)	100% (inactive)	3.09% (inactive)	97.3%	100%	0.54% (inactive)	-3.11% (inactive)
CCN(CC)S(=O)(=O)c1ccc(N2CCCC2)c(C(=O)OCC(=O)/C(C#N)=C(\C)N)c1	91%	92.5% (inactive)	91% (inactive)	66.7% (inactive)	82.6% (inactive)	-11.1% (inactive)	93.7%	82.6%	-6.4% (inactive)	1.97% (inactive)
COc1cc(S(=O)(=O)NC2CCCCC2)ccc1Cl	94.5%	84.5% (inactive)	94.5% (inactive)	82.3% (inactive)	92.7% (inactive)	7.43% (inactive)	85.3%	92.7%	-3.95% (inactive)	-2.7% (inactive)

Structure (SMILES)	viability [1]	Her2 level [2]	viability [3]	viability [4]	viability [5]	differential viability (reversal) ([6]; H69AR cells + 2 uM doxorubicin)	viability [6, 9]	viability [6, 10]	inhibition [7]	inhibition [8]
CC(=O)OCC1OC(c2ccccc2)C(OC(C)=O)C(OC(C)=O)C1OC(C)=O (stereo not given)	90%	94.5% (inactive)	90% (inactive)	108% (inactive)	98.8% (inactive)	-1.94% (inactive)	101%	98.8%	-3.21% (inactive)	-3.83% (inactive)
CCOc1cc(N2CCOCC2)c(OCC)cc1NC(=O)COC(=O)CCc1c[nH]c2ccccc12	97.5%	98.5% (inactive)	97.5% (inactive)	105% (inactive)	99.4% (inactive)	4.66% (inactive)	94.8%	99.4%	-8.38% (inactive)	-8.83% (inactive)
O=S(=O)(NC1=NCCC1)c1cccs1	106%	94% (inactive)	106% (inactive)	114% (inactive)	107% (inactive)	15.3% (inactive)	91.2%	107%	-5.68% (inactive)	-2.67% (inactive)
Cc1ccccc1-c1nc(CN2CCC(C(=O)NCCCN3CCCC3)CC2)c(C)o1	81.5%	91.5% (inactive)	81.5% (inactive)	63% (inactive)	98.2% (inactive)	8.91% (inactive)	89.3%	98.2%	1.32% (inactive)	0.55% (inactive)
CCC1(C)Cc2c(C#N)c(N)n(N)c(=S)c2CO1 (stereo not given)	102%	97.5% (inactive)	102% (inactive)	85.1% (inactive)	81.7% (inactive)	-7.55% (inactive)	89.3%	81.7%	0.91% (inactive)	-2.13% (inactive)
O=C(CSc1nnc2ccccn12)NCCN1C(=O)CSC1=O	134%	85.5% (inactive)	134% (inactive)	92.5% (inactive)	105% (inactive)	11.8% (inactive)	93.6%	105%	-3.64% (inactive)	-0.32% (inactive)
Cc1noc(C)c1S(=O)(=O)N1CCC(C(=O)N2CCN(Cc3ccc4c(c3)OCO4)CC2)CC1	94%	92.5% (inactive)	94% (inactive)	99% (inactive)	91.9% (inactive)	-6.75% (inactive)	98.6%	91.9%	-1.45% (inactive)	-0.63% (inactive)
CCSc1nncn1/N=C/c1ccc(OC)c(OC)c1	84%	124% (inactive)	84% (inactive)	91.8% (inactive)	91.6% (inactive)	-3.4% (inactive)	95%	91.6%	-0.9% (inactive)	-7.5% (inactive)
Cc1ccc(S(=O)(=O)N2CCN(CCO)CC2)cc1-c1nnc2c3ccccc3c(C)nn12	104%	94% (inactive)	104% (inactive)	99.4% (inactive)	96.2% (inactive)	2.01% (inactive)	94.2%	96.2%	-5.07% (inactive)	-2.79% (inactive)
Cc1cc(=O)oc2cc(Oc3ncccn3)ccc12	98%	106% (inactive)	98% (inactive)	101% (inactive)	83% (inactive)	-6.5% (inactive)	89.4%	83%	-8.4% (inactive)	16.7% (inactive)
COc1ccc(/C=N/n2c(=O)[nH]c3c([nH]c4ccc(C)cc43)c2=O)cc1CN1CCOCC1	112%	100% (inactive)	112% (inactive)	95.6% (inactive)	84.6% (inactive)	0.925% (inactive)	83.7%	84.6%	-1.71% (inactive)	12% (inactive)
O=C(c1ccco1)N1CCN(c2cccc(Cl)c2)CC1	101%	103% (inactive)	101% (inactive)	88.1% (inactive)	97.9% (inactive)	5.25% (inactive)	92.7%	97.9%	-0.93% (inactive)	-9.68% (inactive)
CCOC(=O)c1ccc(-n2c(=O)[nH]c3ccccc3c2=O)cc1	102%	120% (inactive)	102% (inactive)	105% (inactive)	93.1% (inactive)	2.73% (inactive)	90.4%	93.1%	3.07% (inactive)	-2.74% (inactive)
CSCCC(NC(=O)c1ccco1)C(=O)O (stereo not given)	97.5%	110% (inactive)	97.5% (inactive)	112% (inactive)	91.8% (inactive)	0.86% (inactive)	91%	91.8%	-0.93% (inactive)	15% (inactive)
Cn1c(SCc2ccc3c(c2)OCO3)nnc1-c1ccccc1	99.5%	108% (inactive)	99.5% (inactive)	99.1% (inactive)	96.2% (inactive)	11.7% (inactive)	84.4%	96.2%	1.45% (inactive)	-1.11% (inactive)
COc1ccc(OC)c(C(=O)c2coc3ccc(O)c(CN4CCOCC4)c23)c1	95.5%	78% (inactive)	95.5% (inactive)	97.8% (inactive)	90.1% (inactive)	-4.02% (inactive)	94.1%	90.1%	-5.07% (inactive)	-8.73% (inactive)

— PubChem BioAssay
